# PubChem BioAssay
# Calls of active or inactive are those of the source.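 How the source made its calls, unless noted: active means visually confirmed hit in the image check and inhibition above 20%; inconclusive means visually confirmed hit but inhibition not above 20%; inactive means no visual hit in the image check.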
# Experiments:
# [1] = inhibitors of TNFa-induced NFkB p65 translocation, primary screen, imaging, HUVEC, MLSMR starter and 10KST1 sets (AID 438;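 active means inhibition above 20% together with a positive visual image hit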;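 further: compound added about 3h40 before a 20 min TNFalpha stimulation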;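 on inhibition: signal is the nuclear over cytoplasmic p65 intensity ratio per well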); details: HUVEC TNFa-induced p65 nuclear translocation; cell count: measured here: nuclei count (cytotoxicity indicator), at 2.08 µM; inhibition: at 2 µM, stronger effect = higher value, 0% TNFa-plus-vehicle, 100% no-TNFa wells
# [2] = inhibitors of mutant huntingtin aggregation, primary screen, imaging, exon1htt(103Q)mCFP cells, high-content imaging (AID 483;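 active means visual image review flags a hit and inhibition of aggregation exceeds 20%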;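 further: compound exposure lasted 3 days before fixation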;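 on nuclei count: percent of the per-plate median nuclei count of sample wells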); details: exon1htt(103Q)mCFP cell line, aggregate imaging, at 2 µM; inhibition of aggregation: stronger effect = higher value; nuclei count: measured here: cell count, toxicity
# [3] = inhibitors of E-selectin induction by TNFa, primary screen, imaging, HUVEC, immunofluorescence, MLSMR starter and 10KST1 sets (AID 487); details: HUVEC TNFalpha-induced E-selectin immunofluorescence imaging, at 2 µM; inhibition: stronger effect = higher value; nuclei count: measured here: cell number, toxicity;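 on inhibition: signal is fraction of cell area covered by stained E-selectin grains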;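 on nuclei count: 100% = median nuclei count of all wells on the same plate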
# [4] = molecular target: Voltage-gated potassium channel subunit beta-2 (Rattus norvegicus) (UniProt P62483); experiment: KvBeta enzyme negative modulators, primary screen, biochemical, NADPH fluorescence (AID 622;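 active means fluorescence slope higher than the sample average by over 3 SD, cut at about -0.22 in these data, passing the limit was not always enough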;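 further: slope of raw intensity against log time taken from 70 to 1610 s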); details: recombinant KvBeta, 4-cyanobenzaldehyde reduction, at 10 µM, stronger effect = higher value
# [5] = molecular target: Voltage-gated potassium channel subunit beta-2 (Rattus norvegicus) (UniProt P62483); experiment: KvBeta positive modulators, primary screen, biochemical, NADPH fluorescence (AID 623;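 active means NADPH fluorescence slope more negative than the mean of all samples by about 3 SD, 99.7% confidence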;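 further: fluorescence intensity change per second fitted from 20 to 320 s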); details: Recombinant KvBeta, NADPH fluorescence decrease slope, 10 min; at 10 µM; stronger effect = lower value
# [6] = molecular target: Muscarinic acetylcholine receptor M4 (Homo sapiens) (UniProt P08173); experiment: compounds altering M4/GIRK thallium flux, either direction, primary screen, M4 allosteric agonist project, cell-based, HEK293 M4/GIRK, BTC-AM (AID 625;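 active means fluorescence slope after compound addition differing from the mean of all tested samples at 99.7% confidence, mostly higher but some lower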;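 further: thallium influx through GIRK channels coupled to M4 in HEK293 cells with BTC-AM dye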); details: at 10 µM, actives lie on both sides
# Method in brief: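 Material: HEK293 cells with M4 receptor and GIRK channels; Times: cells overnight at 37 °C, BTC-AM loading 1 h, reads 2 min total; Technique: kinetic BTC-AM fluorescence sampled at 1 Hz, 10 s pre-addition baseline; Read-out basis: slope over 15–24 s of trace normalized to starting intensity; Controls: carbachol positive, DMSO negative.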
# [7] = inhibitors of Sendai virus-induced IRF3 signaling, primary screen, TLR/RLR signaling modifier project, cell-based, Sendai virus stimulus, luciferase, 10K MLSCN set (AID 602276;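 active means inhibition at or above 50% at 10 µM; inactive means inhibition below 50%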;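 further: firefly luciferase from ISG56 promoter only with Renilla not read in this screen; 0% = Sendai virus plus DMSO and 100% = medium plus DMSO without virus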); details: HEK293 RL24 IRF3 luciferase reporter, at 10 µM, stronger effect = higher value
# [8] = inhibitors of poly I:C-induced TLR3 signaling, primary screen, cell-based, poly I:C stimulus, luciferase, 10K MLSCN set (AID 602277;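 active means inhibition of the reporter signal at or above 50%; inactive means inhibition below 50%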); details: HEK293-TLR3 RL24 IRF3 luciferase reporter, at 10 µM, stronger effect = higher value
# Muscarinic acetylcholine receptor M4 (Homo sapiens), sequence (P08173 whole entry, looked up): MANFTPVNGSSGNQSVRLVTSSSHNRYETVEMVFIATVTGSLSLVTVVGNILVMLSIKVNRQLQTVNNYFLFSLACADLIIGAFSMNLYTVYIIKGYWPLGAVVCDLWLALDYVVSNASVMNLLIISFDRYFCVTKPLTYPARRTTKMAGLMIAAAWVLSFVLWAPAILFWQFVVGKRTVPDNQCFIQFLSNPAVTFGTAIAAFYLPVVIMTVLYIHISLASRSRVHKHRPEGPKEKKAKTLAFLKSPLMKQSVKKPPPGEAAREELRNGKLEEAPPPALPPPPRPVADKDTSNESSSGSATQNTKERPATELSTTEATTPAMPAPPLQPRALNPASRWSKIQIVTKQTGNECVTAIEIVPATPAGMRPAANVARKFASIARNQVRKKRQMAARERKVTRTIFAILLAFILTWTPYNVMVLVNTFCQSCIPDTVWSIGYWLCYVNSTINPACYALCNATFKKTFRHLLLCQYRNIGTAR
# Voltage-gated potassium channel subunit beta-2 (Rattus norvegicus), sequence (P62483 whole entry, looked up): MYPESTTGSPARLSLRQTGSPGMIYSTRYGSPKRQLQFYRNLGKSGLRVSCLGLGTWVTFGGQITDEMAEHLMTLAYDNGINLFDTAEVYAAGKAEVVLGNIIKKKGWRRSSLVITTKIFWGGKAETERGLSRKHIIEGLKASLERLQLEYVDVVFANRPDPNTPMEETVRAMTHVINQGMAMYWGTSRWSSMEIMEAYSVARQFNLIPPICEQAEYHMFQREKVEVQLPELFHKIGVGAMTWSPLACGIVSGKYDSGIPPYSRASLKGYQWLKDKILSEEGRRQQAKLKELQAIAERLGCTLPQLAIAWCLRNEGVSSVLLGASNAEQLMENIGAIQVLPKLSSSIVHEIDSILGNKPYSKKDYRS
Compound,cell count [1],inhibition [1],inhibition of aggregation [2],nuclei count [2] [%],inhibition [3],nuclei count [3] [%],fluorescence slope [4],NADPH fluorescence slope [5],fluorescence slope [6],inhibition [7],inhibition [8]
CCOC(=O)N1CCC(O)(c2cc(C)c(C)cc2C)CC1,494,-1.1% (inactive),-15.6% (inactive),93,-16% (inactive),112,-0.316 (inactive),-2.5e-05 (inactive),0.00607 (inactive),16.2% (inactive),-0.7% (inactive)
Cn1cccc1C1NC(=O)c2c(sc3c2CCC(C(C)(C)C)C3)N1 (stereo not drawn),495,1.7% (inactive),-10.6% (inactive),93,-107% (inactive),127,-0.19 (inactive),-1.5e-05 (inactive),0.00584 (inactive),-3.95% (inactive),-48.7% (inactive)
Cc1ccc(N2CC(C(=O)Nc3ccc4c(c3)OCO4)CC2=O)cc1 (stereo not drawn),556,-19.5% (inactive),18.6% (inactive),110,-43.5% (inactive),120,-0.567 (inactive),-4.3e-05 (inactive),0.00603 (inactive),14.2% (inactive),21.6% (inactive)
CN(C)/C=c1\sc2c(C#N)cc(C(=O)c3ccc(Br)cc3)n2c1=O,398,8.6% (inactive),5.6% (inactive),102,0.2% (inactive),102,-0.439 (inactive),-5.9e-05 (inactive),-0.00984 (active),-3.73% (inactive),19.1% (inactive)
CC(=O)Nc1c(Cl)n(C(C)=O)c2ccccc12,432,-1% (inactive),-9.1% (inactive),100,-3.8% (inactive),103,-0.304 (inactive),-2.6e-05 (inactive),0.00935 (inactive),27.6% (inactive),21% (inactive)
O=C(COC(=O)Cc1cccc(C(F)(F)F)c1)NCC1CCCO1 (stereo not drawn),704,3.3% (inactive),3% (inactive),106,-199% (inactive),134,-0.497 (inactive),-0.000214 (inactive),0.00505 (inactive),-6.76% (inactive),2.06% (inactive)
COc1ccc2c(C(=O)CN(C)C3CCCCC3)c[nH]c2c1,533,-0.9% (inactive),-4.4% (inactive),82.5,-20.8% (inactive),96.7,-0.561 (inactive),-2.1e-05 (inactive),0.0054 (inactive),20.8% (inactive),39.7% (inactive)
CCCCn1c(CN2CCN(CCO)CC2)nc2ccccc21,611,6.2% (inactive),-17.9% (inactive),112,44.3% (inactive),84.5,-0.468 (inactive),-0.000309 (inactive),0.00452 (inactive),2.03% (inactive),19.1% (inactive)
